Source: PubChem BioAssay AID488805 (Broad Institute, 2010)
The source made the active and inactive calls.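 The calls were made as follows: active = luminescence gain over solvent baseline above 10% of the positive control response, limit may shift with hit yield; inactive = the rest, including opposite-direction effects.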

System: not listed separately
Assay: compounds inducing hypoxia-responsive transcription – cell-based, U2OS HRE-luc, luminescence, dry powder, set 2, dose response (AID 488805)
Settings: U2OS HRE-luciferase reporter, HIF pathway activation, luminescence; at 0.056 µM; stronger effect = higher value
Summary of the method: (§1)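 System: U2OS cells with HRE-luciferase reporter / Quantity: 6,000 cells/well / Medium: Phenol-free DMEM, 10% FBS / Compound dosing: 8-point, 3-fold dilution series / Incubation: 24 h compound treatment, 37 °C / Detection: Steady-Glo luminescence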

Row | Structure (SMILES) | max activation
1 | Cc1ccc(CNC(=O)c2cc(-c3ccccc3)on2)cc1 | -4.17% (inactive)
2 | O=C(NCc1ccccc1)c1cc(-c2ccccc2)on1 | 1.94% (inactive)
3 | O=C(Nc1nnc(-c2ccccc2)s1)c1cc(-c2ccccc2)on1 | -3.85% (inactive)
4 | O=C(NCCN1CCCCC1)c1cc(-c2ccccc2)on1 | -1.17% (inactive)
5 | O=C(c1cc(-c2ccccc2)on1)N1CCC(CO)CC1 | -6.22% (inactive)
6 | Cn1c(NC(=O)c2cc(-c3ccccc3)on2)nc2ccccc21 | 1.19% (inactive)
7 | O=C(Nc1ncc2ccccc2n1)c1cc(-c2ccccc2)on1 | 0.964% (inactive)
8 | O=C(NC1CCc2ccccc2C1)c1cc(-c2ccccc2)on1 (stereo unspecified) | -4.31% (inactive)

Same assay, conditions: U2OS HRE-luciferase reporter, HIF pathway activation, luminescence; at 0.16 µM; stronger effect = higher value

Row | Structure (SMILES) | max activation
9 | O=C(NCC1CCCCC1)c1cc(-c2ccccc2)on1 | 1.14% (inactive)

Same assay, conditions: U2OS HRE-luciferase reporter, HIF pathway activation, luminescence; at 0.5 µM; stronger effect = higher value

Row | Structure (SMILES) | max activation
10 | O=C(Nc1ncc(-c2ccccc2)o1)c1cc(-c2ccccc2)on1 | -7.77% (inactive)
11 | Cc1ccccc1CNC(=O)c1cc(-c2ccccc2)on1 | 2.16% (inactive)
12 | O=C(Nc1ccc2ccccc2n1)c1cc(-c2ccccc2)on1 | -5.52% (inactive)
13 | CN(C)CCNC(=O)c1cc(-c2ccccc2)on1 | -2.73% (inactive)
14 | Cn1c(-c2ccccc2)cnc1Nc1nc(-c2ccccn2)nnc1-c1ccccc1 | -0.998% (inactive)
15 | O=C(Nc1cn2ccccc2n1)c1cc(-c2ccccc2)on1 | -5.84% (inactive)
16 | Cc1cccc(CNC(=O)c2cc(-c3ccccc3)on2)c1 | -4.69% (inactive)

Same assay, conditions: U2OS HRE-luciferase reporter, HIF pathway activation, luminescence; at 4.6 µM; stronger effect = higher value

Row | Structure (SMILES) | max activation
17 | O=C(c1cc(-c2ccccc2)on1)N1CCN(c2ccncc2)CC1 | 6.21% (inactive)
18 | CC(C)(C)CCNC(=O)c1cc(-c2ccccc2)on1 | 1.55% (inactive)
19 | O=C(Nc1nc(-c2ccccc2)cs1)c1cc(-c2ccccc2)on1 | 6.53% (inactive)
20 | O=C(Nc1nc2ccccc2s1)c1cc(-c2ccccc2)on1 | -2.04% (inactive)
21 | O=C(NC1Cc2ccccc2C1)c1cc(-c2ccccc2)on1 | 2.61% (inactive)
22 | O=C(c1cc(-c2ccccc2)on1)N1CCC(N2CCOCC2)CC1 | 1.93% (inactive)

Same assay, conditions: U2OS HRE-luciferase reporter, HIF pathway activation, luminescence; at 13.5 µM; stronger effect = higher value

Row | Structure (SMILES) | max activation
23 | O=C(NCC1CC1)c1cc(-c2ccccc2)on1 | 7.82% (inactive)
24 | O=C(NCCCO)c1cc(-c2ccccc2)on1 | 8.74% (inactive)

Same assay, conditions: U2OS HRE-luciferase reporter, HIF pathway activation, luminescence; at 38 µM; stronger effect = higher value

Row | Structure (SMILES) | max activation
25 | CN1CCN(C(=O)c2cc(-c3ccccc3)on2)CC1 | -5.2% (inactive)
26 | O=C(c1cc(-c2ccccc2)on1)N1CCc2cccnc21 | 2.94% (inactive)
27 | O=C(Nc1cnc2ccccc2c1)c1cc(-c2ccccc2)on1 | 2.22% (inactive)
28 | Cn1c(-c2ccccc2)cnc1NC(=O)c1cc(-c2ccccc2)on1 | 2.14% (inactive)
29 | O=C(c1cc(-c2ccccc2)on1)N1CCC(N2CCCC2)CC1 | 3.88% (inactive)
30 | Cc1ccc(NC(=O)c2cc(-c3ccccc3)on2)cn1 | 4.68% (inactive)
31 | Cc1cccc(NC(=O)c2cc(-c3ccccc3)on2)n1 | -6.71% (inactive)

System: U2OS HRE-luciferase reporter, HIF pathway activation, luminescence
Assay: as above
Settings: not given
Summary of the method: as §1

Row | Structure (SMILES) | AC50 [µM]
32 | CC(C)(C)CCNc1nc(-c2ccccn2)nnc1-c1ccccc1 | 2.59
33 | CN1CCN(c2nc(-c3ccccn3)nnc2-c2ccccc2)CC1 | 14.5
34 | O=C(NCCCn1ccnc1)c1cc(-c2ccccc2)on1 | 8.16
35 | c1ccc(-c2nnc(-c3ccccn3)nc2NCCN2CCOCC2)cc1 | 18.1
36 | Cc1ccc(Nc2nc(-c3ccccn3)nnc2-c2ccccc2)cn1 | 27.9
37 | Cc1ccccc1CNc1nc(-c2ccccn2)nnc1-c1ccccc1 | 6.05
38 | c1ccc(-c2nnc(-c3ccccn3)nc2NCCCN2CCOCC2)cc1 | 11
39 | C=CCNc1nc(-c2ccccn2)nnc1-c1ccccc1 | 8.3
40 | c1ccc(-c2nnc(-c3ccccn3)nc2Nc2nc3ccccc3s2)cc1 | 8.19
41 | c1ccc(-c2nnc(-c3ccccn3)nc2NCC2CCCCC2)cc1 | 3.12
42 | c1ccc(-c2csc(Nc3nc(-c4ccccn4)nnc3-c3ccccc3)n2)cc1 | 2.84
43 | CN(C)c1nc(-c2ccccn2)nnc1-c1ccccc1 | 11.7
44 | c1ccc(-c2nnc(-c3ccccn3)nc2N2CCC(N3CCOCC3)CC2)cc1 | 8.79
45 | O=C(NCCCN1CCOCC1)c1cc(-c2ccccc2)on1 | 9.51
46 | c1ccc(-c2nnc(-c3ccccn3)nc2NCC2CC2)cc1 | 12.3
47 | c1ccc(-c2nnc(-c3ccccn3)nc2Nc2cnc3ccccc3n2)cc1 | 6.4
48 | OCC1CCN(c2nc(-c3ccccn3)nnc2-c2ccccc2)CC1 | 18.7
49 | OCCCNc1nc(-c2ccccn2)nnc1-c1ccccc1 | 21.3
50 | Cc1cccc(Nc2nc(-c3ccccn3)nnc2-c2ccccc2)n1 | 25.6
51 | c1ccc(-c2nnc(Nc3nc(-c4ccccn4)nnc3-c3ccccc3)s2)cc1 | 6.81
52 | c1ccc(CNc2nc(-c3ccccn3)nnc2-c2ccccc2)cc1 | 7.03
53 | c1ccc(-c2nnc(-c3ccccn3)nc2N2CCN(c3ccncc3)CC2)cc1 | 8.32
54 | Cc1ccc(CNc2nc(-c3ccccn3)nnc2-c2ccccc2)cc1 | 3.29
55 | Cc1cccc(CNc2nc(-c3ccccn3)nnc2-c2ccccc2)c1 | 3.29
56 | O=C(NCCCCO)c1cc(-c2ccccc2)on1 | 10.5
